Variants at the floor of the assay were thinned out.
B1: tRNA (parent)
chain: GUUCCGUUGGCGUAAUGGUAACGCGUCUCCCUCCUAAGGAGAAGACUGCGGGUUCGAGUCCCGUACGGAACG

Variants of: B1
Assay: yeast fitness relative to wild type (ratio to wild type); higher = fitter; tRNA-Arg(CCU), competitive growth, 37 C, YPD
In short: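 Variants of the tRNA-Arg(CCU) gene, chemically synthesised with a 3% per-site mutation rate at 69 sites, were placed at the native genomic locus in Saccharomyces cerevisiae. The pooled strains were competed in YPD at 37°C for 24 hours in six parallel replicates. Gene amplicons from the start population and from each end population were read by 100-nucleotide paired-end sequencing. Darwinian fitness relative to wild type came from changes in genotype frequencies; genotypes needed ≥ 100 starting reads, and estimates < 0.5 were set to 0.5.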

| Variant | yeast fitness |
| --- | --- |
| GUUCCCUCGGCGUAAUGGUAACCCGUCUCACUCCUAAGGAGCAGACUCCGGCUUCGAGUCCCGUACGGAACG [G6C U8C G23C C30A A42C G48C G52C] | ≤ 0.5 |
| GUUCCCUCGGCGUAAUGGUAACGCGUCUCCCUCCUAAGGAGAAGACUGAGGGUUCGAGUCCCGUACGGAACG [G6C U8C C49A] | ≤ 0.5 |
| GUUCCCUUGGCGAAAUGGUAACGCGUCUCCCUCAUAAGGAGAAGACUGCGGGUUCGAGUCCCGUACGGAACG [G6C U13A C34A] | ≤ 0.5 |
| GUUCCCUUGGCGGAAUGAUAACGCGUCUCCCUCCUAAGGAGAAGACUGCGGGUUAGAGUCCCGUACGGAACG [G6C U13G G18A C55A] | 0.514 |
| GUUCCCUCGGCGUAAUGGUAACGCGUCUGCCUCCUAAGGAGAAGACUGCGGGUUCGAGUCUCGUACGGAACG [G6C U8C C29G C61U] | ≤ 0.5 |
| GUUCCCUAGGCGUAAUGGUAACGCGUCUCCCUCCUAAGGAGAAGUCUGCGGGCUCGAGUCCCGUACAGCACG [G6C U8A A45U U53C G67A A69C] | 0.775 |
| GUUCCCUUGGCGAAAUGGUAACGCGUCUCCCUCCUAAGGAGAAGACUGCGGGUACGCGUCCCGUACGGAACG [G6C U13A U54A A57C] | ≤ 0.5 |
| GUUCCCUUGGCGUAACGGUAACGCGUCUCCCUCCUAAGGACAAGACUGCGAGUUUGAGUCCCGUACGGAACG [G6C U16C G41C G51A C55U] | ≤ 0.5 |
| GUUCCCUAGGCGUAAUGGUAACGCGUCUCCCUCCUAAGGAGAAGACUGCGGGUUCGACUCACGUACGGAACG [G6C U8A G58C C61A] | ≤ 0.5 |
| GUUCCCUUGGCGAAAUGGUAACGCGUCUCCCUCCUAAGGAGAAGACUGCGGGUUCGAGUCCCGUACGGAACG [G6C U13A] | 0.718 |
| GUUCCCUCGGCGUAAUGGUAACGCGUCUCCCUCCUAAGGAGAAGACUGCGGGUUCGAGUACUGUACGGAACG [G6C U8C C60A C62U] | ≤ 0.5 |
| GUUCCCGUGGCGUAAUGGUAACGCGUCUCCCUCCUAAGGAGAUGACUGCGGGUUCGAGUCCCGUCCGGAACG [G6C U7G A43U A65C] | 0.825 |
| GUUCCCUCGGCGUAAUGGUAACGCAUCUCCCUCCUAAGGAGAAGACUGCGGGUUCGAGUCCCGUACGGAACG [G6C U8C G25A] | 0.581 |
| GUUCCCGUGGCGUAAUCGUAACGCGUCUCCCUCCUAAGGAGAAGACUGUGGGUUCGACUCACGUUCGGAACG [G6C U7G G17C C49U G58C C61A A65U] | ≤ 0.5 |
| GUUCCCUAGGCGUAAUGGUAACGCGUCUCCCUCCUAAGGAGAAGACUGCGAGUUCGAGUCCCGUUCAGAACG [G6C U8A G51A A65U G67A] | ≤ 0.5 |
| GUUCCCUUGGCGCAAUGGUAACGCGUCUCCCUCCUAAGGAGAAGAAUGCGGGUUCGAGUCCCGUACGGAACG [G6C U13C C46A] | 0.627 |
| GUUCCCUUGGCGAAAUGGUAACGUGUCUCCAUCCUAAGGAGAAGACUGCGGGUCCGAGUCCCGUACGGAACG [G6C U13A C24U C31A U54C] | ≤ 0.5 |
| GUUCCCUCGGCGUAAUGGUAACGCGUCUCCCUCCUAAGGAGGAGAUUGCGGGUUGGAGUCCCGUUCGGAACG [G6C U8C A42G C46U C55G A65U] | ≤ 0.5 |
| GUUCCCUCGGCGUAAUGGUAACGCGUUUCCCUCCUAAGGAGAAGACUACGGGUUCGGGUCCCGUACGGAACG [G6C U8C C27U G48A A57G] | ≤ 0.5 |

| Variant | yeast fitness |
| --- | --- |
| GUUCCCUGGCCGUAAUGGUAACGCGUCUCCCUCCUAGGGAGAAGACUGCGGGUUCGAGUCCUGAACGGAACG [G6C U8G G10C A37G C62U U64A] | 0.504 |
| GUUCCCUCGGUGUAAUGGCUACGCGUCUCCCUCCUAAGGAGCAGACUGCGGGUUCGAGUCCCGUCCGGUACG [G6C U8C C11U U19C A20U A42C A65C A69U] | ≤ 0.5 |
| GUUCCCUUGGCGUAAAGGUAACCCGUCUCCCUCCUAAGGAGAAGACUGCGGGUUCGAGUUCCGUACGGAACG [G6C U16A G23C C60U] | 0.625 |
| GUUCCCUUGGCGUAACGGUAACGCGUCUCCCUCCUAAGGAGUAGACUGCGGUUUCGAGUCCCGUACGGAACG [G6C U16C A42U G52U] | 0.634 |
| GUUCCCUUGGCGUAAAGCUAAGGCGUCUCCCUCCUAAGGAGAAGACUGUGGGUUCGAGUCCCGUACGGAACG [G6C U16A G18C C22G C49U] | ≤ 0.5 |
| GUUCCCUUGGCGUAACGGUAACGCGUCUCCCUCCUAAGGAGAAGAGUGCGGGUUCGAGUCCUGUAUGGAACG [G6C U16C C46G C62U C66U] | ≤ 0.5 |
| GUUCCCUCGGCGUAAUGGUAACGCGUCUCCCUCCUAAGGACAAGACUGCGCGUUCGAGUCCCGUACGGAACG [G6C U8C G41C G51C] | ≤ 0.5 |
| GUUCCCGUGGCGUAAUCGUAACGCGUCUCCCUCCUAAGGAGAAGACUGCGGGUUCGAGUCCCGUACAGAACG [G6C U7G G17C G67A] | ≤ 0.5 |
| GUUCCCUUGGCGCAAUGGUAACGCGUCUCCGUACUAAGGAGAAGACUGCGGGUUCGAGUCCCGUACGGAACG [G6C U13C C31G C33A] | ≤ 0.5 |
| GUUCCCUCGGCGUAAUGGUACCGCGUCUCCCUCCUAAGGAGAAGACUGCGGGUUCGAGUCCCGUACGGAACG [G6C U8C A21C] | ≤ 0.5 |
| GUUCCCUUGGCGCAAUGGUAACGAGUGUCCCUCCUUAGGAGAAGACUGCGGGUUCGAGUCCCGUACGGAACG [G6C U13C C24A C27G A36U] | ≤ 0.5 |
| GUUCCCUUGGCGUAAAGCUAAGGCGUCUCCCUCCUAAGGAGAAGACUGCGGCUUCGAGUCCCGUACGAAACG [G6C U16A G18C C22G G52C G68A] | ≤ 0.5 |
| GUUCCCGUGGCGUAAUCGUAACGCGUCUCCCUCCUAAGGAGAAGACUGCGGGAUCGAGUCCCGUACGGAACG [G6C U7G G17C U53A] | ≤ 0.5 |
| GUUCCCCUGGCGUAAUGGUAACGCGUCUCCCUCCUAAGGAGAAGACUACGGGUUCGAGUCCCGUACGGAACG [G6C U7C G48A] | 0.614 |
| GUUCCCUCGGCGUAAUGGUAACGCGUCUCCCUCGUAAGGAGAAGGCUGCGGGUUCGAGUCCCGUUCGGAACG [G6C U8C C34G A45G A65U] | ≤ 0.5 |
| GUUCCCUUGGCGUAAAGCUAAGGCGUCUCCCUCCUAAGGAGAAGACUGCGGGUUCGAGUCCCGUACGGAACG [G6C U16A G18C C22G] | 0.615 |
| GUUCCCGUGGCGUAAUCGUAACGCGUCUCCCUCCUAAGGAGAAGACUGCGGGUUCGAGUGCCGUACGGAACG [G6C U7G G17C C60G] | 0.574 |
| GUUCCCUCGGCGUAAUGGUAACGCGUCUCCCUCCUAAGGAGAAGACUGCGGGUUCGACUCCCGUACGGUACG [G6C U8C G58C A69U] | 0.528 |
| GUUCCCUCGGCGUAAUGGUAACGCGUCUCCCUCCUAAGGAGGAGACUGCGGGUUCGAGUCCCGUACGGAACG [G6C U8C A42G] | 0.575 |
